Source: PubChem (Broad Institute)
This is a sample that favours compounds with a hit; in the whole collection about 3.1% have one here.
ERAP1 inh = human ERAP1 aminopeptidase inhibitors, primary screen, biochemical, single point, plate reader. hit rate 0.15% among 340,000. inhibition, % at 10.7 µM. recombinant ERAP1, Leu-AMC fluorescence, 60 min. Endoplasmic reticulum aminopeptidase 1 (Homo sapiens), Q9NZ08;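 active = mean replicate inhibition of at least 30%, or all replicates individually reaching that 30% level; inactive = mean below 30% and not every replicate reaching it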;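 note: 0% = neutral control wells and 100% = L-leucinethiol positive control wells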
CFTR F508del cor = F508del CFTR correction, initial screen, CFBE line, single point | CFBE cells, YFP halide quenching; stimulated with forskolin plus potentiator P3; % fluorescence drop versus neutral controls | activity (quench increase), % at 7.58 µM | hit rate 0.36% among 350,000;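 active = mean added fluorescence quench of at least 8% versus neutral control, with both replicates also reaching 8%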;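 note: cells transiently co-express mutant CFTR-F508del with the halide-sensitive YFP; corrector assay measuring rescue of mutant channel to the surface after 24 h compound exposure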
rRNA inh HTS = reduced GFP signal of wild-type E. coli, primary screen, bacterial rRNA inhibitor project, GFP/RFP fluorescence, OD600, single point; E. coli WT GFP vs humanized-ribosome RFP mutants, 24 h; stronger effect = lower value; DMSO median 0, no signal -100; GFP signal change (wild-type ribosome), % (test concentration not listed); hit rate 1.6% among 350,000;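 active = significant combined selectivity score with lowered wild-type GFP, culture density cut under 30%, mutant RFP and density less affected; inactive = any of these conditions unmet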
SIRT5 block = SIRT5 desuccinylase inhibitors, primary screen, biochemical, fluorescence imaging, single point, set 5. Purified SirT5, succinyl-peptide AMC, trypsin-coupled fluorescence. inhibition, % at 15 µM. hit rate 1.1% among 330,000. AID 652115, 2013; in the data active = inhibition above about 15%
S100A4 inh HTS = inhibitors of S100A4-myosin IIA peptide binding, primary screen, biochemical, fluorescence polarization, TAMRA-MyoIIA peptide; Protein S100-A4 (Homo sapiens), P26447; inhibition, % at 10.7 µM; hit rate 0.14% among 360,000; AID 652163, 2013;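 active = mean inhibition of at least 70% across replicates, with every replicate also reaching that level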
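System – human S100A4 monomer protein, biochemical binding assay · Buffer or medium – Calcium-containing HEPES buffer, pH 7.2 · Timing – 5 min between mix addition and reading · Also added – TAMRA-labelled myosin IIA heavy-chain peptide probe, 5 nM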
Starred values were filed as active, the others as inactive; . = no result shown; ! = not active in a repeat.

SMILES	ERAP1 inh	CFTR F508del cor	rRNA inh HTS	SIRT5 block	S100A4 inh HTS
C[C@]12c3[nH]c4ccc(Cl)cc4c3CCN1C(=O)[C@@H](CC(=O)NCc1cccc(C(F)(F)F)c1)C[C@@H]2C(=O)N1CCOCC1	0	4	-12	40*	-7
C[C@@H]1CN([C@@H](C)CO)S(=O)(=O)c2ccc(C#C[C@@H](C)O)cc2O[C@H]1CN(C)Cc1ccccn1	0	1	-8	0	-6
O=C(NCc1cccnc1)c1nc(-c2ccc(C(F)(F)F)cc2)no1	-5	-1	-26	0	15
N=c1c(C(=O)NCCN2CCOCC2)cc2c(=O)n3ccccc3nc2n1CCCN1CCOCC1	37*	0	22	-9	3
COc1ccc(-n2c(=O)c3ccccc3c3ccccc3c2=O)c(OC)c1	3	.	13	-2	6
Cn1c(SCc2cccc(Br)c2)nnc1-c1ccccn1	4	0	-35*	2	-6
CCCC#Cc1cnc2c(c1)C(=O)N([C@H](C)CO)C[C@H](C)[C@H](CN(C)C(=O)NCCC)O2	-3	0	4	0	-34
COc1ccc(NC(=O)N2CCCCN3[C@H](C2)[C@@H](c2ccc(C4=CCCC4)cc2)[C@@H]3CO)cc1	6	-9	.	5	-4
Cn1cccc1C(=O)c1cccc([N+](=O)[O-])c1	-4	-3	4	17*	-1
Cc1ccnc(Nc2nc(-c3ccc(F)cc3)cs2)c1	1	5	-36*	-3	-2
COCC(=O)N(C)C[C@@H]1Oc2cc(-c3ccc(F)cc3)ccc2S(=O)(=O)N([C@@H](C)CO)C[C@@H]1C	2	-1	-6	-3	14
CCn1c2ccccc2c2cc(NC(=O)c3ccccc3[N+](=O)[O-])ccc21	-1	-4	-6	-1	-2
Cc1noc(C)c1NC(=O)N(C)C[C@H]1OCCCC[C@H](C)Oc2ccc(NC(=O)NC(C)C)cc2C(=O)N([C@@H](C)CO)C[C@H]1C	4	1	4	2	-8
Cc1nc(NC(=O)C2CC2)sc1C(=O)NC1CCCCC1	1	-6	8	-3	-4
CCN(c1ccccc1)S(=O)(=O)c1ccc(Cl)c(NC(=O)CSc2nnc(C)s2)c1	3	1	-32*	-4	1
CC(C)(C)c1ccc(CC(=O)N2CCC2(C)C(=O)NS(=O)(=O)c2cccc(C#N)c2)cc1 (stereo unspecified)	-4	-3	4	.	-2
C[C@H]1CN([C@@H](C)CO)C(=O)c2cccc(NC(=O)C3CC3)c2O[C@@H]1CN(C)Cc1ccc(C(=O)O)cc1	-1	3	3	.	-15
C[C@H](CO)N1C[C@H](C)[C@@H](CN(C)Cc2ccc(Oc3ccccc3)cc2)Oc2c(NC(=O)CCCCCC(=O)Nc3ccccc3N)cccc2C1=O	-1	4	0	22*	-6
Cc1cccc(NC(=S)N(Cc2ccc(Br)cc2)Cc2ccc(C(=O)O)cc2)c1	5	2	-8	1	-1
CCn1c(C)cc(/C=C2/SC(=S)N(CC(=O)O)C2=O)c1C	.	0	2	15*	-6
COc1ccc2[nH]c(=O)c(CN(CCO)S(=O)(=O)c3ccc(C)cc3)cc2c1	-2	2	-24*	1	-2
COC(=O)/C(=C/Nc1cccc2ccccc12)[N+](=O)[O-]	0	-2	-21*	0	-6
COC(=O)C1=CN(c2ccc(OC)cc2)C(N)=C(C#N)C1c1ccc(OC)cc1 (stereo unspecified)	.	1	-27	-5	-2
